pIC50: −log10 of the molar value. Calls of active or inactive are those of the source. The calls are words filed in the database; no cut-off is given here.
Assays:
[1] = system: NCI-H1975; experiment: Antitumor activity against human NCI-H1975 cells harboring EGFR L858R/T790M mutant xenografted in BALB/c nude mouse assessed as tumor growth inhibition at 15 mg/kg, po for 18 days; format: functional; settings: NCI-H1975, 432 h, time 18 day, read-out: TGI
Outline: (§1)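 H1975 cells (1 × 10^6 in 0.1 mL PBS) injected subcutaneously into the right flank of female nude mice. At mean tumor volume of about 100 mm3 (roughly 18 days), mice randomized, n = 6 per group, and dosed once daily for 18 days against a vehicle group. Tumor volume (0.5 × L × W²) measured every 2–3 days; tumors weighed at sacrifice. Data given as mean ± SEM.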

[2] = molecular target: Tyrosine-protein kinase JAK2 (Homo sapiens) (UniProt O60674); experiment: Inhibition of JAK2 (unknown origin) at 1000 nM by DiscoverX KINOMEscan assay relative to control; values are per cent of control
[3] = molecular target: Receptor tyrosine-protein kinase erbB-4 (Homo sapiens) (UniProt Q15303); experiment: Inhibition of ERBB4 (unknown origin) at 1000 nM by DiscoverX KINOMEscan assay relative to control; values are per cent of control
[4] = system: NCI-H1975; experiment: Antitumor activity against human NCI-H1975 cells harboring EGFR L858R/T790M mutant xenografted in BALB/c nude mouse assessed as tumor growth inhibition at 30 mg/kg, po for 18 days; format: functional; settings: NCI-H1975, 432 h, time 18 day, read-out: TGI; outline: as §1
[5] = system: NCI-H1975; experiment: Antitumor activity against human NCI-H1975 cells harboring EGFR L858R/T790M mutant xenografted in BALB/c nude mouse assessed as tumor cell proliferation at 15 to 30 mg/kg, po for 18 days by Ki-67 staining based immunohistochemical analysis; format: functional, organism-based; settings: dose 15-30 mg/kg, time 18.0 day
Outline: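 H1975 xenograft tumors from nude mice (n = 6/group, daily dosing 18 days) were harvested, fixed in 10% formalin, paraffin-embedded and cut into 5 µm sections. Sections deparaffinized and incubated with primary anti-Ki-67 antibody at room temperature; immunoreactivity visualized with DAB.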

[6] = AUC (0 to infinity) in Sprague-Dawley rat at 1 mg/kg, iv and measured after 24 hrs by LC-MS/MS analysis; format: ADME, organism-based; parameters: time 24 hrs, dose 1 mg/kg, route iv; settings: in vivo
[7] = Clearance in Sprague-Dawley rat at 1 mg/kg, iv and measured after 24 hrs by LC-MS/MS analysis; format: ADME, organism-based; settings: in vivo
[8] = Cmax in Sprague-Dawley rat at 10 mg/kg, po and measured after 24 hrs by LC-MS/MS analysis; format: ADME, organism-based; parameters: dose 10 mg/kg, time 24 hrs, route po; settings: in vivo
Outline: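 Male Sprague–Dawley rats (190–220 g) dosed by oral gavage at 10 mg/kg in 5% DMSO / 95% HP-β-CD aqueous solution (20%); iv reference arm at 1 mg/kg. Blood sampled at 0.25, 0.5, 1, 2, 4, 6, 8 and 24 h, centrifuged (8000 × g, 6 min), and plasma quantified by LC–MS/MS.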

[9] = system: A-431; experiment: Antiproliferative activity against human A-431 cells harboring wild type EGFR assessed as inhibition of cell proliferation incubated for 72 hrs by sulforhodamine B colorimetric assay; format: functional, cell-based; settings: A-431, 72 h
[10] = molecular target: T1, Tyrosine-protein kinase JAK3 (Homo sapiens) (UniProt P52333); experiment: Inhibition of JAK3 (unknown origin) at 1000 nM by DiscoverX KINOMEscan assay relative to control; values are per cent of control
T1 sequence (whole entry): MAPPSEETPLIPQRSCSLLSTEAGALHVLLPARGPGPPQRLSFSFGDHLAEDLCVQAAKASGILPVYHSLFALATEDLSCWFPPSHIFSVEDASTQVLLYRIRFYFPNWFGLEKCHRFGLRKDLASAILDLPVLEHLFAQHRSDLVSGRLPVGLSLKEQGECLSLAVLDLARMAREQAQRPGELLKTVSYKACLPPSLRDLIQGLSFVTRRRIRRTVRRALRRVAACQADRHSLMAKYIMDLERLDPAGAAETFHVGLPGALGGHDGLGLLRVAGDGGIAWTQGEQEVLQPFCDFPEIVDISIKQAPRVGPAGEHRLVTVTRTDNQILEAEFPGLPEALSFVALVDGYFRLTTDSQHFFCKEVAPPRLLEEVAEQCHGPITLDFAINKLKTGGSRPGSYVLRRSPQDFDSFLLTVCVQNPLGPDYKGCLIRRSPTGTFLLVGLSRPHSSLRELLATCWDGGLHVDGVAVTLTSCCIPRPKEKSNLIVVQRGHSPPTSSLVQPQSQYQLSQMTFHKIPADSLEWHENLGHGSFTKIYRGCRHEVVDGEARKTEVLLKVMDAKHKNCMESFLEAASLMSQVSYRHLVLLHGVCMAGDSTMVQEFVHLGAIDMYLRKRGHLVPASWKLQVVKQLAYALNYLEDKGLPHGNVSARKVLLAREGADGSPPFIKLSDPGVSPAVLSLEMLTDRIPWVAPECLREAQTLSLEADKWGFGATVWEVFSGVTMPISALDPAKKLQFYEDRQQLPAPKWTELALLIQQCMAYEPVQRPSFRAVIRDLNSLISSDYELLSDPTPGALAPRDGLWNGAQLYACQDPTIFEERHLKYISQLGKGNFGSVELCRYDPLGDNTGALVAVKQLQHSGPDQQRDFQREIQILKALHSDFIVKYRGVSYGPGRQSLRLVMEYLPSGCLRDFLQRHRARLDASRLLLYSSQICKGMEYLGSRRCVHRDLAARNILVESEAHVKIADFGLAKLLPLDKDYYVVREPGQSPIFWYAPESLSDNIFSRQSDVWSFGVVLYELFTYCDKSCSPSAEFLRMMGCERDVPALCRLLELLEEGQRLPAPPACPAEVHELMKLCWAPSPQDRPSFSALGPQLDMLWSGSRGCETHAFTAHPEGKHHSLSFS

Receptor tyrosine-protein kinase erbB-4 (Homo sapiens), sequence (Q15303 whole entry): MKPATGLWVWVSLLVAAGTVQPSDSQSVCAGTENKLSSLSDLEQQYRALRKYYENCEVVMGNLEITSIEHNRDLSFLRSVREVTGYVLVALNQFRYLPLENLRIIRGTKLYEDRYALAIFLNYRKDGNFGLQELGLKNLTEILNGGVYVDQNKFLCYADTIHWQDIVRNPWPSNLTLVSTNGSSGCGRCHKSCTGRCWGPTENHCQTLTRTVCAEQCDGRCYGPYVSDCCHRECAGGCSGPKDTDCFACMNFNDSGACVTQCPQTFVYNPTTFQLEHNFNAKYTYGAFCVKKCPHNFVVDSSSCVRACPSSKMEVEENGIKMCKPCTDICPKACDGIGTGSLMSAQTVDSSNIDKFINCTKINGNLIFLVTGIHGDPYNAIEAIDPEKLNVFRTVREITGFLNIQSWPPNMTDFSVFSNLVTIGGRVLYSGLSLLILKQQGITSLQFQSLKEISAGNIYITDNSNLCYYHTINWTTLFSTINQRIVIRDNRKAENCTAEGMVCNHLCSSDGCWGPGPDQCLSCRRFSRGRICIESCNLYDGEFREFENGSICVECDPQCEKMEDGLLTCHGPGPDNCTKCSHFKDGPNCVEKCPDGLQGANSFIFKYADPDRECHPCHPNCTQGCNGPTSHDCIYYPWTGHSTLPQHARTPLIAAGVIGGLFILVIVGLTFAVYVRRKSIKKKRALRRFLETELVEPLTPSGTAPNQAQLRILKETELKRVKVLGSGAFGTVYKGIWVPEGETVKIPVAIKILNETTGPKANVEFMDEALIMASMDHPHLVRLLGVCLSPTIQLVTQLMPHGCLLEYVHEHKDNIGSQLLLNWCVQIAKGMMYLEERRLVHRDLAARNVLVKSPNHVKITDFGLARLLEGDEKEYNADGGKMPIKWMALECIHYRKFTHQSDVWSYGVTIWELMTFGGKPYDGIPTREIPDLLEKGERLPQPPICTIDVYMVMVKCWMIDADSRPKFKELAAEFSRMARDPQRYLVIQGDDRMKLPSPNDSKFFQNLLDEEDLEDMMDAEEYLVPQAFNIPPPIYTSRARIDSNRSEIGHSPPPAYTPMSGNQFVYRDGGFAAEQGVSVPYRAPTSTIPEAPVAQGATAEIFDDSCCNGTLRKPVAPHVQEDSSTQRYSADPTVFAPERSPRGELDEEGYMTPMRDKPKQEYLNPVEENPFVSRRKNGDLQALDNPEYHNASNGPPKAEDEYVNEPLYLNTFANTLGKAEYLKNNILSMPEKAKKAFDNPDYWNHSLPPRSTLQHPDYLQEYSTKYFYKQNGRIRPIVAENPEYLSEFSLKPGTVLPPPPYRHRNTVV
Tyrosine-protein kinase JAK2 (Homo sapiens), sequence (O60674 whole entry): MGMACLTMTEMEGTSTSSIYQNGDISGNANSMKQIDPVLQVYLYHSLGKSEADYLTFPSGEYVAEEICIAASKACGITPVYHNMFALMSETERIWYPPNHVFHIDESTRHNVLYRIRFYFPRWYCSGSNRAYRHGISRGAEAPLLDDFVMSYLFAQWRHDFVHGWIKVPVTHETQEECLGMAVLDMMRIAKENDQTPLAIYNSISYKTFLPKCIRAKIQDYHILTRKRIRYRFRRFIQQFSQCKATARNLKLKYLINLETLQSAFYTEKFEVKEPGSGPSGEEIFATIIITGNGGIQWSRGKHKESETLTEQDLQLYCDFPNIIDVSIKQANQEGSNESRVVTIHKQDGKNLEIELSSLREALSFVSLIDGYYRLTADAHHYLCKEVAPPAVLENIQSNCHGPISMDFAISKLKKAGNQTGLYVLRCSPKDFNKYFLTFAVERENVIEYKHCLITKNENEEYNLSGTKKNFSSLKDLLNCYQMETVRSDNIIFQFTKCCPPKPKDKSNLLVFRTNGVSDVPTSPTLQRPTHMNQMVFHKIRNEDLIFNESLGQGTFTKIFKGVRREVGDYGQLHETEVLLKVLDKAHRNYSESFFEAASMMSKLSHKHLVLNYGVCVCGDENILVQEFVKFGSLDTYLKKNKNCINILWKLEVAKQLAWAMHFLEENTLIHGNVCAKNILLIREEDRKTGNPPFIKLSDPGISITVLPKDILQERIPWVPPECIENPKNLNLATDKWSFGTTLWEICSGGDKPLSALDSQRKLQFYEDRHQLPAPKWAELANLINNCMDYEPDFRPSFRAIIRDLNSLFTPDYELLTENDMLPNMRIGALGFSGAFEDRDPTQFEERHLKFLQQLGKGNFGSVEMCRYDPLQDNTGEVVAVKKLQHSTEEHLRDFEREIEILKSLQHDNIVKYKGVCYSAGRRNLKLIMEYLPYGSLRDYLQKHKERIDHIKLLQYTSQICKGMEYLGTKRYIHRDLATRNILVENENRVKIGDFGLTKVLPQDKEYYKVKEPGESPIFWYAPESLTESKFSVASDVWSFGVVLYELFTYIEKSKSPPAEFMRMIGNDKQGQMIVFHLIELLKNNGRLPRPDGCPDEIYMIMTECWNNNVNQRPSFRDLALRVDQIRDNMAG

**Q.** Which results are given for C=CC(=O)Nc1cc(Nc2ncc(Br)c(Nc3ccc4ccn(C)c4c3)n2)c(OC)cc1N1CCN(C)CC1?
**A.** inhibition in vivo at 15 mg/kg [1]: 62%; residual activity [2]: < 10%; residual activity [3]: < 10%; inhibition in vivo at 30 mg/kg [4]: 86%; Activity [5]: Active; AUC [6]: 515 ng·h/mL; clearance [7]: 32.6 mL/min/kg; Cmax [8]: 636 ng/mL; pIC50 [9]: 5.77; residual activity [10]: < 1%

Source: ChEMBL document CHEMBL5260822, “Structure-based design and synthesis of 2,4-diaminopyrimidines as EGFR L858R/T790M selective inhibitors for NSCLC” (Eur J Med Chem, 2017)
